Published values of several laboratories.
Each line is one published result; the experiments were not run side by side.
EGFR A750P/del747-749: Epidermal growth factor receptor (EGFR, Homo sapiens, UniProt P00533, A750P/del747-749)
EGFR L858R/T790M: Epidermal growth factor receptor (EGFR, Homo sapiens, UniProt P00533, L858R/T790M)
EGFR G719C: Epidermal growth factor receptor (EGFR, Homo sapiens, UniProt P00533, G719C)
EGFR T790M: Epidermal growth factor receptor (EGFR, Homo sapiens, UniProt P00533, T790M)
EGFR L861Q: Epidermal growth factor receptor (EGFR, Homo sapiens, UniProt P00533, L861Q)
EGFR G719S: Epidermal growth factor receptor (EGFR, Homo sapiens, UniProt P00533, G719S)
EGFR del746-750: Epidermal growth factor receptor (EGFR, Homo sapiens, UniProt P00533, del746-750)
EGFR: Epidermal growth factor receptor (EGFR, Homo sapiens, UniProt P00533)
EGFR del747-752/P753S: Epidermal growth factor receptor (EGFR, Homo sapiens, UniProt P00533, del747-752/P753S)
EGFR L858R: Epidermal growth factor receptor (EGFR, Homo sapiens, UniProt P00533, L858R)

SMILES | target | effect on | method | concentration | remaining binding [%]
COc1cccc(CNC(=O)c2nc3scc(COCc4ccc(C(=O)O)cc4)c3c(=O)[nH]2)c1 | EGFR A750P/del747-749 | cell-free assay | competition with immobilised ligand | 1 µM | 76
CN(CCCC(F)(F)F)c1nccc(-c2cnn3ncccc23)n1 | EGFR L858R/T790M | binding | – | 1 µM | 100
O=C(c1ccc(Nc2nccc(-c3cc4ccccc4s3)n2)cc1)N1CCC(N2CCCC2)CC1 | EGFR G719C | binding | competition with immobilised ligand | 1 µM | 93
CCOC(=O)c1cc2cc(-c3cc(C(=O)NCc4ccc(C(=O)O)cc4)nn3C)ccc2[nH]1 | EGFR T790M | cell-free assay | competition with immobilised ligand | 0.1 µM | 89
O=C(Nc1c[nH]nc1C(=O)NC1CCNCC1)c1cc(F)cc(F)c1 | EGFR L861Q | binding | competition with immobilised ligand | 1 µM | 100
NS(=O)(=O)c1cc(NC(=O)Cc2ccccc2)ccc1Oc1cccc(Cl)c1 | EGFR G719S | cell-free assay | competition with immobilised ligand | 1 µM | 74
CN1CCN(c2ccc(Nc3nccc(-c4cccc([N+](=O)[O-])c4)n3)cc2C(F)(F)F)CC1 | EGFR del746-750 | binding | – | 10 µM | 34
CN(C)c1nccc(-c2cnn3ncccc23)n1 | EGFR L861Q | binding | – | 1 µM | 90
Cc1cnc(Nc2ccc(C(=O)N3CCC(N4CCCC4)CC3)cc2)nc1-c1cc2ccccc2s1 | EGFR G719C | binding | competition with immobilised ligand | 1 µM | 92
c1cncc(-c2cccc(Nc3nccc(NC4CCCCC4)n3)c2)c1 | EGFR A750P/del747-749 | binding | competition with immobilised ligand | 10 µM | 36
Nc1ncc2c(n1)-c1c([nH]c3ccc(C#CC4CC4)cc13)CCCC2 | EGFR A750P/del747-749 | binding | competition with immobilised ligand | 1 µM | 84
CC1CCCN1c1nccc(-c2cnn3ncccc23)n1 (centres unmarked) | EGFR del746-750 | binding | – | 1 µM | 75
O=C(NCCCN1CCOCC1)c1ccc(Nc2nccc(-c3cc4ccccc4s3)n2)cc1 | EGFR | binding | competition with immobilised ligand | 1 µM | 87
CCN1CCN(Cc2ccc(C(=O)Nc3ccc(C)c(Oc4ccc5c(c4)CC(=O)N5)c3)cc2C(F)(F)F)CC1 | EGFR L858R/T790M | binding | competition with immobilised ligand | 1 µM | 90
CCOCCn1cc(C(=O)Nc2ccc(-n3nc(-c4cccnc4)cc3C(F)(F)F)cn2)ccc1=O | EGFR A750P/del747-749 | cell-free assay | competition with immobilised ligand | 1 µM | 96
F[C@@H]1CCN(c2nccc(-c3cnn4ncccc34)n2)C1 | EGFR L858R/T790M | binding | – | 1 µM | 100
O=C(NCC1CCOCC1)c1n[nH]cc1NC(=O)c1c(F)cccc1F | EGFR | binding | competition with immobilised ligand | 1 µM | 99
CN(C)c1ncnc(-c2ccc3nc(Nc4cc(CN5CCN(C(=O)CC(F)(F)F)CC5)ccn4)[nH]c3c2)c1Cl | EGFR L858R/T790M | cell-free assay | competition with immobilised ligand | 1 µM | 82

SMILES | target | effect on | method | concentration | remaining binding [%]
C[C@@H]1CN(c2ccc3ncc(-c4ccc5[nH]nc(C6CC6)c5c4)n3n2)C[C@H](C)O1 | EGFR | binding | competition with immobilised ligand | 50 nM | 60
COc1ncc2cc3ccccc3nc2c1C#N | EGFR del746-750 | cell-free assay | competition with immobilised ligand | 5 µM | 87
C[C@H](NC(=O)c1cnc2n1[C@](C)(Cc1ccc(C#N)cc1)C(=O)N2c1cc(Cl)c(F)c(Cl)c1)C(=O)NC1(c2ccccn2)CC1 | Epidermal growth factor receptor (EGFR, Homo sapiens, UniProt P00533, del752-759) | cell-free assay | competition with immobilised ligand | 1 µM | 100
O=C(c1ccc(Nc2ncc(Cl)c(-c3cc4ccccc4s3)n2)cc1)N1CCC(N2CCCC2)CC1 | EGFR del747-752/P753S | binding | competition with immobilised ligand | 1 µM | 79
N[C@H]1CCN(c2nccc(-c3cnn4ncccc34)n2)C1 | EGFR G719S | binding | – | 1 µM | 93
O=C(c1ccc(Nc2ncc(Cl)c(-c3ccc(Cl)s3)n2)cc1)N1CCC(N2CCCC2)CC1 | EGFR del747-752/P753S | binding | competition with immobilised ligand | 1 µM | 82
CN1CCN(c2ccc(Nc3nccc(-c4ccccc4)n3)cc2C(F)(F)F)CC1 | EGFR G719S | binding | – | 10 µM | 98
COc1cnc(Nc2cccc(S(N)(=O)=O)c2)nc1N1CCN(c2ccccc2)CC1 | EGFR del747-752/P753S | binding | competition with immobilised ligand | 1 µM | 85
Cc1c(-c2ccccc2)oc2c(C(=O)OCCN3CCCCC3)cccc2c1=O | EGFR | cell-free assay | competition with immobilised ligand | 10 µM | 88
O=C(NCCCN1CCOCC1)c1ccc(Nc2ncc(Cl)c(-c3ccc(Cl)s3)n2)cc1 | EGFR L861Q | binding | competition with immobilised ligand | 1 µM | 100
C[C@H]1CCN(c2nccc(-c3cnn4ncccc34)n2)C1 | EGFR G719S | binding | – | 1 µM | 75
COc1cnc(Nc2cccc(S(N)(=O)=O)c2)nc1N1CCN(c2ccccc2)C(=O)C1 | EGFR T790M | binding | competition with immobilised ligand | 1 µM | 92
Cc1cnn2ncc(-c3ccnc(N(C)C)n3)c2c1 | EGFR del746-750 | binding | – | 1 µM | 100
CNC(=O)c1ccc(Nc2ncc(C(F)(F)F)c(NCc3nccnc3N(C)S(C)(=O)=O)n2)cc1 | EGFR L858R | cell-free assay | competition with immobilised ligand | 0.1 µM | 100
CC(C)(C)c1ccc(-c2nc(CBr)nn2-c2cccc(O)c2)cc1 | EGFR | cell-free assay | competition with immobilised ligand | 10 µM | 85
COc1ccc2c(c1)O[C@H](c1ccc(OC)c(OC)c1)C[C@@H]2NC(=O)C1(c2ccc3c(c2)OC(F)(F)O3)CC1 | EGFR L858R | cell-free assay | competition with immobilised ligand | 1 µM | 100
CNC(=O)[C@@H]1CC[C@@H](n2c(-c3ccc4cnccc4c3)nc3ccc(C(=O)NCc4cccc(C(N)=O)c4)cc32)C1 | EGFR | binding | competition with immobilised ligand | 1 µM | 100
